System: not listed separately
Assay: Inhibition of Escherichia coli MurD

| Compound | IC50 [µM] |
| --- | --- |
| CCCCOc1ccc2cc(S(=O)(=O)NCCCC(=O)O)ccc2c1 | > 2000 |
| CCCCOc1ccc2cc(S(=O)(=O)NCC(=O)O)ccc2c1 | > 2000 |
| C[C@@H](CS(=O)(=O)N[C@H](CCC(=O)O)C(=O)O)S(=O)(=O)c1ccc2ccccc2c1 | > 2000 |
| CCCCOc1cccc2c(S(=O)(=O)N[C@H](CCC(=O)O)C(=O)O)cccc12 | > 1000 |
| CCCCOc1ccc2cc(S(=O)(=O)N[C@H](CCC(=O)OC)C(=O)OC)ccc2c1 | > 2000 |

The remaining lines, values ahead:

| IC50 [µM] | Compound |
| --- | --- |
| > 1000 | CCCCOc1ccc2cc(CN[C@H](CCC(=O)O)C(=O)O)ccc2c1 |
| > 1000 | O=C(O)CCCOc1ccc2cc(S(=O)(=O)N[C@H](CCC(=O)O)C(=O)O)ccc2c1 |
| 192 | CCOC(=O)COc1ccc2cc(S(=O)(=O)N[C@H](CCC(=O)O)C(=O)O)ccc2c1 |
| 239 | O=C(O)CC[C@@H](NS(=O)(=O)c1ccc2cc(OCc3ccccc3)ccc2c1)C(=O)O |
| 100 | COc1cc(C#N)ccc1COc1ccc2cc(S(=O)(=O)N[C@H](CCC(=O)O)C(=O)O)ccc2c1 |
| 132 | O=C(O)CC[C@@H](NS(=O)(=O)c1ccc2cc(OCCCc3ccccc3)ccc2c1)C(=O)O |
| > 1000 | CCCCOc1ccc(S(=O)(=O)N[C@H](CCC(=O)O)C(=O)O)c2ccccc12 |
| > 1000 | CCCCOc1ccc2cc(C(=O)N[C@H](CCC(=O)O)C(=O)O)ccc2c1 |
| 400 | O=C(O)CC[C@@H](NS(=O)(=O)c1ccc2cc(OC3CCCC3)ccc2c1)C(=O)O |
| 590 | COc1ccc2cc(S(=O)(=O)N[C@H](CCC(=O)O)C(=O)O)ccc2c1 |
| 710 | CCCCOc1ccc2cc(S(=O)(=O)N[C@@H](CCC(=O)O)C(=O)O)ccc2c1 |
| 305 | CCCOc1ccc2cc(S(=O)(=O)N[C@H](CCC(=O)O)C(=O)O)ccc2c1 |
| 1720 | O=C(O)CC[C@@H](NS(=O)(=O)c1ccc(-c2ccccc2)cc1)C(=O)O |
| 280 | CCCCOc1ccc2cc(S(=O)(=O)N[C@H](CCC(=O)O)C(=O)O)ccc2c1 |
| > 1000 | CCCCOc1ccc2cc(S(=O)(=O)N(C)[C@H](CCC(=O)O)C(=O)O)ccc2c1 |
| 176 | CCCCCCOc1ccc2cc(S(=O)(=O)N[C@H](CCC(=O)O)C(=O)O)ccc2c1 |
| 630 | O=C(O)CC[C@@H](NS(=O)(=O)c1ccc2cc(OCC(=O)O)ccc2c1)C(=O)O |
| 810 | O=C(O)CC[C@@H](NS(=O)(=O)c1ccc2ccccc2c1)C(=O)O |
| 180 | CCCCOc1ccc2ccc(S(=O)(=O)N[C@H](CCC(=O)O)C(=O)O)cc2c1 |

System: Escherichia coli
Assay: Inhibition of Escherichia coli MurD assessed as residual activity at 1 mM
In short: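 Radiolabel MurD assay: E. coli enzyme, 25 µM UMA plus 25 µM D-[14C]Glu, Tris-HCl pH 8.6, MgCl2, 5% DMSO, compound at 1 mM; 30 min at 37 °C, acid-quenched, reverse-phase HPLC with radioactivity detection. Activity expressed relative to an inhibitor-free assay; mean of two independent experiments.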

| Compound | Activity [%] |
| --- | --- |
| O=C(O)CC[C@@H](NC(=O)/C=C/c1ccccc1)C(=O)O | 91 |
| O=C(O)CC[C@@H](NC(=O)COc1ccc2ccccc2c1)C(=O)O | 76 |
| C[C@@H](CS(=O)(=O)N[C@H](CCC(=O)O)C(=O)O)S(=O)(=O)c1ccc2ccccc2c1 | 75 |
| O=C(O)CC[C@@H](NS(=O)(=O)Cc1ccc(F)cc1Cl)C(=O)O | 86 |
| O=C(O)CC[C@@H](NC(=O)C1Oc2ccccc2NC1=O)C(=O)O (stereo partly specified) | 54 |
| O=C(O)CC[C@@H](NS(=O)(=O)Cc1ccccc1)C(=O)O | 84 |
| CC(=O)Nc1ccc(S(=O)(=O)N[C@H](CCC(=O)O)C(=O)O)cc1 | 79 |
| O=C(O)CC[C@@H](NC(=O)CN1C(=O)c2ccccc2C1=O)C(=O)O | 92 |
| O=C(O)CC[C@@H](NC(=O)CCc1cccc(O)c1)C(=O)O | 81 |
| Cc1ccc(S(=O)(=O)N[C@H](CCC(=O)O)C(=O)O)cc1 | 66 |

Second part, the compound after the results:

| Activity [%] | Compound |
| --- | --- |
| 43 | O=C(O)CC[C@@H](NS(=O)(=O)c1ccc(-c2ccccc2)cc1)C(=O)O |
| 35 | O=C(O)CC[C@@H](NS(=O)(=O)c1ccc2ccccc2c1)C(=O)O |

Reference: ChEMBL document CHEMBL1140221, “Novel naphthalene-N-sulfonyl-D-glutamic acid derivatives as inhibitors of MurD, a key peptidoglycan biosynthesis enzyme” (J Med Chem, 2008)
